# From PubChem BioAssay
# XiGFP reactiv – activators of inactive X chromosome reactivation, primary screen, imaging, XiGFP fibroblasts, GFP high-content imaging, set 2 | XiGFP mouse fibroblasts, % GFP-positive cells imaging, 3 d; cells co-treated with 5-aza-dC sensitizer; scaled so ellipticine positive control = 100% | activation, % at 7.58 µM | 360,000 compounds, 0.055% hits;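 active = mean normalized replicate activation at least 10% and every replicate at or above 10%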;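 also: 0% = median of on-plate neutral control wells and 100% = ellipticine 6 µM median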
#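 System: SV40-immortalized XiGFP fibroblast cells, line 68-5-11 / Incubation: 3-day compound exposure, then 15 min fixation at room temperature / Compound: single concentration per compound, delivered by pin transfer / Buffer or medium: DMEM plus 5-aza-dC sensitizer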
# ABCB6 inh 2 – ABCB6 transporter inhibitors, primary screen, K562-ABCB6 cells, flow cytometry, MLPCN library | K562-ABCB6 porphyrin accumulation, 1 h; active compounds read low | fluorescence ratio to DMSO, % at 10 µM | 360,000 compounds, 0.19% hits;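 active = fluorescence ratio to DMSO below 75%, the collection mean minus 3 SD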;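 also: signal is porphyrin accumulated inside mitochondria; 100% equals median channel fluorescence of DMSO control wells; lower ratio means ABCB6 inhibition with less porphyrin fluorescence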
# Target sequence (Q9NP58 whole entry, looked up): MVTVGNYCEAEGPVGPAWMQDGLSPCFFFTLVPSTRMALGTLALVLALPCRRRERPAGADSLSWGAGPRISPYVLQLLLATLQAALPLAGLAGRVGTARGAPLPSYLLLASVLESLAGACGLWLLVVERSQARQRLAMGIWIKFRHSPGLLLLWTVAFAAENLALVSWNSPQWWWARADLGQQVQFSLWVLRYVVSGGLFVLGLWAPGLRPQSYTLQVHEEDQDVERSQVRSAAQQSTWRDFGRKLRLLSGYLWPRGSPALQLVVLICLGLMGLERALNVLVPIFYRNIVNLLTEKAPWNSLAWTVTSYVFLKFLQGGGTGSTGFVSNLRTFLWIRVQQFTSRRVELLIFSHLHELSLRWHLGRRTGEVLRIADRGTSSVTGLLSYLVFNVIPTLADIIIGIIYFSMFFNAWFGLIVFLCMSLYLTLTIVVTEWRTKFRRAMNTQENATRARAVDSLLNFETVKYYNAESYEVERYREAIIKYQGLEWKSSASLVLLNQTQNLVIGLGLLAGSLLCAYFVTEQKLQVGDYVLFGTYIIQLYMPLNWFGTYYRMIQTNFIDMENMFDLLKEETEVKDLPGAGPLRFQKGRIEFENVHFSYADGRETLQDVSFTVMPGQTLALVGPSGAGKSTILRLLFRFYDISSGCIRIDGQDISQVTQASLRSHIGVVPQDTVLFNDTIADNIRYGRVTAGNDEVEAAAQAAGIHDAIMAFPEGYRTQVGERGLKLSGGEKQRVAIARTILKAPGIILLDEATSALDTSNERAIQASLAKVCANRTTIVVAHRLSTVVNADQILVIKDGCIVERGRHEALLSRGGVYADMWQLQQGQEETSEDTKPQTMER
# Myeloid diff MLP – induction of myeloid progenitor differentiation, primary screen, cell-based, flow cytometry, MLPCN library. ER-HoxA9 myeloid progenitors, lysozyme-GFP differentiation. calls only at 10 µM. 360,000 compounds, 1% hits. AID 624256, 2012;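 active = normalized GFP-positive differentiation at or above the plate's own cutoff, the solvent-only control mean plus 3 SD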;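 also: cells exposed to compound for four days before flow analysis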
# Myeloid diff CP1 – inducers of myeloid progenitor differentiation, confirmation, cell-based, GFP/Mac1 flow cytometry, cherry pick 01 | shares compounds with Myeloid diff MLP | ER-HoxA9 myeloid progenitors, GFP/Mac1 double-positive flow | calls only | 2,300 compounds, 2% hits;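 active = share of green or green-and-red cells above 9 and 9% in run 1 or 4 and 3% in run 2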
# GFP autofluor – flagged as fluorescent in myeloid differentiation counter-screen; shares compounds with Myeloid diff MLP; fluorescence response, % (test concentration not listed); ER-HoxA9 myeloid progenitors, no estrogen, GFP autofluorescence flow cytometry; vehicle wells 0%, positive control 100%; 2,300 compounds, 7.4% hits;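 active = over 5% cells positive for green fluorescent reporter, or over 2% positive for both it and APC stain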;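 also: range taken on the double positive population between DMSO and positive control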
# * hit, by the source's call; i = inactive; · = not tested or not shown; + = active, no number. The sample as a whole holds a higher share of hits than the screen did.
SMILES,XiGFP reactiv,ABCB6 inh 2,Myeloid diff MLP,Myeloid diff CP1,GFP autofluor
C[C@H](CO)N1C[C@H](C)[C@@H](CN(C)C(=O)c2ccc3c(c2)OCO3)Oc2ncc(C#Cc3ccccc3F)cc2C1=O,-1,·,·,·,·
Cc1ccc(C)c(N=Nc2nc3ccccc3n2C)c1,·,92,+,i,0
C[C@@H]1CN([C@H](C)CO)C(=O)c2cc(NC(=O)Nc3ccccc3)ccc2O[C@@H](C)CCCCO[C@H]1CN(C)Cc1ccncc1,0,·,·,·,·
O=C(C[n+]1cccc2ccccc21)c1ccc(Br)cc1,0,213,+,i,1
Cc1nn(-c2ccccc2)c(N2CCCC2)c1/C=N/NC(=O)c1cc2ccccc2cc1O,1,96,i,·,·
COc1cc(NC(=O)c2sc3ncn(CC(=O)N4CCCCC4)c(=O)c3c2C)cc(OC)c1OC,0,105,i,·,·
N#Cc1c(NC(=O)c2ccc(Br)o2)n(-c2ccccc2)c2nc3ccccc3nc12,4,123,+,i,0
CC(Sc1nnc2ccccn12)C(=O)Nc1ncc(Cl)cc1Cl (stereo not given),·,94,i,·,·
Cc1ccc(C)c(OCc2nnc(N)s2)c1,·,106,i,i,0
CCS(=O)(=O)N1CCCCN2[C@H](C1)[C@@H](c1ccc(C#Cc3ccccc3OC)cc1)[C@@H]2CO,0,·,·,·,·
COc1ccc(/C=C\C(=O)c2c(O)ccc3c(C)cc(=O)oc23)cc1OC,·,100,i,i,0
O=C(C[C@H]1C=C[C@@H](NC(=O)Nc2cc(F)ccc2F)[C@@H](CO)O1)Nc1ccc(-c2ccccc2)cc1,0,·,·,·,·
O=S(=O)(NCc1ccco1)c1ccc2c(c1)Cc1ccccc1-2,·,102,i,i,0
C[C@@H]1CN([C@@H](C)CO)C(=O)c2cccc(NS(C)(=O)=O)c2O[C@H]1CN(C)Cc1ccc(Oc2ccccc2)cc1,0,94,i,i,0
CC1CCCC(C)N1C(=O)Cn1c(SCC(=O)Nc2ccc3c(c2)OCO3)nc2ccccc21 (stereo not given),·,100,i,·,·
O=C(O)Cc1sc(N/N=C\c2ccncc2)nc1-c1ccccc1,0,89,i,i,0
O=C(Nc1cc(Br)ccc1O)c1cc(-c2cccs2)on1,0,97,+,i,1
O=C(Nc1ncccc1O)c1ccc(S(=O)(=O)Nc2ccccc2)cc1,-1,101,+,i,1
Cc1cc(Nc2cccc([N+](=O)[O-])c2)c2cccc(C)c2n1,0,96,i,·,·
CCOc1ccc(S(=O)(=O)Nc2cc(NS(=O)(=O)c3ccc(OCC)cc3)cc(C(=O)O)c2)cc1,0,103,i,·,·
CCc1cn(C2CC(O)C(CO)O2)c(=O)[nH]c1=O (stereo not given),1,101,+,i,0
CC(=O)c1c(NC(=O)c2ccccc2)[nH]c(-c2ccccc2)nc1=S,0,114,+,i,4.9*
COc1cc2oc(=O)cc(-c3ccc(-c4ccc(C)cc4)cc3)c2c(OC)c1OC,0,125,i,·,·
Cc1c(C(=O)Nc2c(F)cccc2F)sc2ncn(CC(=O)N3CCCCC3)c(=O)c12,0,99,i,·,·
CCCN(CCC)c1nc(-c2ccccn2)nc2ccccc12,1,93,i,·,·
SMILES,XiGFP reactiv,ABCB6 inh 2,Myeloid diff MLP,Myeloid diff CP1,GFP autofluor
COc1ccc(C=C2C(=O)c3ccccc3C2=O)cc1O,0,103,i,·,·
CC(C)(C)NS(=O)(=O)c1ccc(CCC(=O)Nc2ccc3c(c2)OCCO3)cc1,0,105,i,·,·
CC(C)(C)c1nnc(NC(=O)Nc2ccc(Cl)cc2)s1,0,96,+,i,0
CCC(C)c1c(O)nc(SCC(=O)N2CCOCC2)[nH]c1=O (stereo not given),·,107,i,i,0
CN(C)CCNC(=O)/C(=C/c1ccc(-c2ccc(Cl)cc2)o1)NC(=O)c1ccccc1,0,100,i,·,·
Cc1cc(C)c(-n2c(SCCS(=O)(=O)c3ccc(F)cc3)n[nH]c2=O)c(C)c1,0,99,i,·,·
Cc1ccc(S(=O)(=O)N2C[C@H]3C(=O)C[C@@H](c4ccccc4)N(S(=O)(=O)c4ccccc4[N+](=O)[O-])[C@H]3C[C@H]2c2ccccc2)cc1,·,100,+,i,0
O=C(NC(=S)Nc1ccccc1O)c1cncc(Br)c1,0,110,i,i,10*
Fc1ccc(C(c2nnnn2C2CCCCC2)N2CCCC2)cc1 (stereo not given),1,101,i,·,·
CCCC#Cc1cnc2c(c1)C(=O)N([C@@H](C)CO)C[C@@H](C)[C@@H](CN(C)Cc1ccccc1)O2,1,·,·,·,·
COC(=O)[C@H](CCSC)NC(=O)N1CCN(c2cccc(C(F)(F)F)c2)CC1,·,103,i,i,0
COCCNC(=O)C[C@H]1CC[C@H]2[C@@H](COC[C@@H](O)CN2C(=O)Nc2ccccc2OC)O1,0,·,·,·,·
CN1C[C@H]2[C@@H](c3ccccc31)[C@@H](CO)N2C(=O)CN1CCOCC1,0,·,·,·,·
COc1cccc(S(=O)(=O)N2C[C@H](O)COC[C@H]3O[C@@H](CC(=O)N4CCOCC4)CC[C@@H]32)c1,0,·,·,·,·
C[C@H]1CN([C@@H](C)CO)S(=O)(=O)c2ccc(C3=CCCCC3)cc2O[C@H]1CN(C)C,-1,·,·,·,·
CCOC(=O)c1ccc(CSc2ncn[nH]2)o1,·,96,i,i,0
COc1cccc(CNS(=O)(=O)c2ccccc2Br)c1OC,0,99,i,i,1
CN(C)CCCNc1nc(-c2ccccc2)c2c(c1C#N)CC(C)(C)OC2,0,94,i,·,·
COc1ccc(NC(=O)c2sccc2SCc2cccc(C(F)(F)F)c2)cc1,·,93,i,i,0
Cc1ccc(S(=O)(=O)N(C)C[C@H]2Oc3ccc(NC(=O)CCCN(C)C)cc3CC(=O)N([C@@H](C)CO)C[C@H]2C)cc1,0,·,·,·,·
COCCNC(=O)[C@@H]1[C@@H](CO)[C@@H]2Cn3c(ccc(-c4ccccc4F)c3=O)[C@@H]2N1C(=O)C1CCCC1,0,·,·,·,·
COc1ccccc1NC(=O)CSc1nnc(-c2ccco2)n1Cc1ccco1,·,97,i,i,1
COc1cccc(NC(=O)N2CC3(C2)[C@H](c2ccccc2)[C@H](CO)N3C(=O)C2CCCC2)c1,0,·,·,·,·
